Converted amounts (≈) assume the structure as drawn.
What was measured:
[1] = tested on: SK-BR-3; test: Growth inhibition of human SK-BR-3 cells after 72 hrs by SRB assay; assay type: functional; details: SK-BR-3, 72 h, read-out: ED50 (the source's name)
Outline: (§1)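 SRB assay. Cells were grown in RPMI-1640 with 10% FBS at 37 °C and 5% CO2, then seeded in 96-well plates. Compound was added from DMSO stock, followed by 72 h incubation. Cells were fixed with 10% TCA, stained with 0.4% SRB, solubilized in 10 mM Tris base, and read at 515 nm. ED50 is the concentration giving 50% reduction of net protein increase versus control; mean of at least three independent determinations.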

[2] = tested on: MCF7; test: Growth inhibition of human MCF7 cells after 72 hrs by SRB assay; assay type: functional; details: MCF7, 72 h, read-out: ED50 (the source's name); outline: as §1
[3] = tested on: ZR-75-1; test: Growth inhibition of human ZR-75-1 cells after 72 hrs by SRB assay; assay type: functional; details: ZR-75-1, 72 h, read-out: ED50 (the source's name); outline: as §1
[4] = tested on: MDA-MB-231; test: Growth inhibition of human MDA-MB-231 cells after 72 hrs by SRB assay; assay type: functional; details: MDA-MB-231, 72 h, read-out: ED50 (the source's name); outline: as §1
[5] = tested on: DU-145; test: Cytotoxicity against human DU145 cells after 72 hrs by SRB assay; assay type: functional; details: DU-145, 72 h, read-out: ED50 (the source's name)
[6] = tested on: KB; test: Cytotoxicity against human KB cells after 72 hrs by SRB assay; assay type: functional; details: read-out: ED50 (the source's name); outline: as §1
[7] = Cytotoxicity against human KBVIN cells after 72 hrs by SRB assay; assay type: functional; details: read-out: ED50 (the source's name); outline: as §1
[8] = tested on: A549; test: Cytotoxicity against human A549 cells after 72 hrs by SRB assay; assay type: functional; details: A549, 72 h, read-out: ED50 (the source's name)
[9] = biological target: RAC-alpha serine/threonine-protein kinase (Homo sapiens) (UniProt P31749); test: Inhibition of human recombinant AKT1 expressed in Sf21 cells at 10 uM
Sequence of RAC-alpha serine/threonine-protein kinase (Homo sapiens) (P31749 whole entry): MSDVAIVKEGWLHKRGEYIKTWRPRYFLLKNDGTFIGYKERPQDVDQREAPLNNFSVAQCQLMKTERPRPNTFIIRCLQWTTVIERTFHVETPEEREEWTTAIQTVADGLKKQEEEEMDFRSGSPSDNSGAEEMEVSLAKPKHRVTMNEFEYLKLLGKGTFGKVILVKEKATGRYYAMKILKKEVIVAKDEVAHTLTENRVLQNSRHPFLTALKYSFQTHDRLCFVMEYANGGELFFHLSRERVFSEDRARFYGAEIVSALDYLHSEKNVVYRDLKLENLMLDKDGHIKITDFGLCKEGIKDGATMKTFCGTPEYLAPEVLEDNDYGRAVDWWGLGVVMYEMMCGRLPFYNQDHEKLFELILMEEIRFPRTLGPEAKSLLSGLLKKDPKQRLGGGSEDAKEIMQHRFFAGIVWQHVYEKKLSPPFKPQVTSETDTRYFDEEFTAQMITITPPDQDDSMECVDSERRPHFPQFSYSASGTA

[10] = Cytotoxicity against human MCF10A cells after 72 hrs by MTT assay; assay type: cell-based, MCF-10A; details: read-out: ED50
Outline: (§2)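 MTT assay. Cells were seeded at 5000/well in recommended growth medium and incubated overnight. Compound was added in DMSO, followed by 72 h at 37 °C in 5% CO2. MTT reagent was added for 2 h and formazan was read at OD 570 nm. Values were interpolated ED50; data are from replicates in a single experiment.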

[11] = tested on: ZR-75-1; test: Antitumor activity against human ZR-75-1 cells xenografted in athymic nude mouse SCID assessed as mean time to end point at 10 mg/kg, ip administered in QOD schedule; assay type: functional; details: route intraperitoneal
Outline: (§3)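 Female SCID mice, 5 weeks old, 20-24 g, implanted s.c. in the right flank with 1 × 10^7 ZR-75-1 cells in PBS. Tumors were caliper-measured, with volume = w² × l/2. Dosing was i.p. in vehicle (4% benzyl alcohol/6% cremophor/90% D5W); vehicle controls were given qod to end. TTE is the mean time to endpoint. %TGD = (T−C)/C × 100. Logrank test, P ≤ 0.05.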

[12] = Cytotoxicity against human 184A1 cells after 72 hrs by MTT assay; assay type: cell-based; details: read-out: ED50; outline: as §2
[13] = tested on: ZR-75-1; test: Antitumor activity against human ZR-75-1 cells xenografted in athymic nude mouse SCID assessed as tumor growth delay at 10 mg/kg, ip administered in QOD schedule; assay type: functional; details: route intraperitoneal; outline: as §3
[14] = biological target: Tyrosine-protein kinase ABL1 (Mus musculus) (UniProt P00520); test: Inhibition of mouse recombinant ABL expressed in Escherichia coli at 10 uM
Sequence of Tyrosine-protein kinase ABL1 (Mus musculus) (P00520 whole entry): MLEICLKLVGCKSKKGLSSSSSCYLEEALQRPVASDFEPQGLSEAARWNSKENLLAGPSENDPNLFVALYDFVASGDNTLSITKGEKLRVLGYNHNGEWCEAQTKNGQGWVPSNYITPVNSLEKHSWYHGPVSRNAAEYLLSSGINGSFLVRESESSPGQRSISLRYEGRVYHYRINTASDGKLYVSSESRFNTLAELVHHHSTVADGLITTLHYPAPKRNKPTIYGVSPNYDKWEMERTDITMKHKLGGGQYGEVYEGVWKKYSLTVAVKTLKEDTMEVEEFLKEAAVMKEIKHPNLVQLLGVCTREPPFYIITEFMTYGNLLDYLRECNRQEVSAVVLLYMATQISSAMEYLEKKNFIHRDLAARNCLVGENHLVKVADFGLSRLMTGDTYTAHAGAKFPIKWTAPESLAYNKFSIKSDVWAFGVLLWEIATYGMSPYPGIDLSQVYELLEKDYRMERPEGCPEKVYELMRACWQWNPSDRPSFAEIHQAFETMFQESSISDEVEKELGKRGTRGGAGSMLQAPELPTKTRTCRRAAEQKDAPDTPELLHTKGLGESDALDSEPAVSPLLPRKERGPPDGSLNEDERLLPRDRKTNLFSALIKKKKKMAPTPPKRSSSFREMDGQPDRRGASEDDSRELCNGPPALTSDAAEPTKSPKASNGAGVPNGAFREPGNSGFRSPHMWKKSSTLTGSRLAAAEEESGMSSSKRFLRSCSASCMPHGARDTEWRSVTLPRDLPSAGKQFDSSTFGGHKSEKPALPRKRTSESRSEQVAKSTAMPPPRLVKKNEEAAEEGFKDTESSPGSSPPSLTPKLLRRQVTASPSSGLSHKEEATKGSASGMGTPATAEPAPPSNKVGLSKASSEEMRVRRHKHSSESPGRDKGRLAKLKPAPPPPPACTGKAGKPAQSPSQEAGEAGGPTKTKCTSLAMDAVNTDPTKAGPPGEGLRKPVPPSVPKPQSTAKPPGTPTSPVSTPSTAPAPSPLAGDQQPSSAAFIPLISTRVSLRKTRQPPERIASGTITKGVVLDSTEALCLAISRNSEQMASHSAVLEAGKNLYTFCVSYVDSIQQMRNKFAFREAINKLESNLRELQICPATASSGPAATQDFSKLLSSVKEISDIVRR

[15] = biological target: Casein kinase II subunit alpha (Homo sapiens) (UniProt P68400); test: Inhibition of human recombinant CK2alpha1 expressed in Sf9 cells at 10 uM
Sequence of Casein kinase II subunit alpha (Homo sapiens) (P68400 whole entry, looked up): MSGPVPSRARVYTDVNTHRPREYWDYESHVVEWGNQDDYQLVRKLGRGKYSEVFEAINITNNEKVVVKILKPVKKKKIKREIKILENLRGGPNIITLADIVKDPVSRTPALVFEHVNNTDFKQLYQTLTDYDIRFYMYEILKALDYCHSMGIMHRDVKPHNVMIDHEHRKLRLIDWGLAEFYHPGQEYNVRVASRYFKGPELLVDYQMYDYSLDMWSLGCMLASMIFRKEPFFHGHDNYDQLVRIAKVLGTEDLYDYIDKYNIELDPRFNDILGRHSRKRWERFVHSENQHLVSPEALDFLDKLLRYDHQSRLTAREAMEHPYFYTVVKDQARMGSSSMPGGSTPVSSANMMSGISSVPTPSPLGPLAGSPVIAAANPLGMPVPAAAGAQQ

[16] = tested on: ZR-75-1; test: Selectivity for ED50 for human ZR-75-1 to ED50 for human SK-BR-3; assay type: functional
Outline: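 SRB growth assay: ZR-75-1 and SK-BR-3 cells in RPMI-1640 with 10% FBS at 37 °C under 5% CO2, seeded in 96-well plates, compound added from DMSO stock, 72 h exposure, TCA fixation, SRB staining, absorbance at 515 nm. ED50 is 50% reduction of net protein increase, averaged from ≥3 independent runs; ratio of ZR-75-1 to SK-BR-3 ED50.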

[17] = tested on: ZR-75-1; test: Antitumor activity against human ZR-75-1 cells xenografted in athymic nude mouse SCID assessed as mean time to end point at 20 mg/kg, ip administered in Q4D X 5 schedule; assay type: functional; details: route intraperitoneal; outline: as §3
[18] = tested on: ZR-75-1; test: Antitumor activity against human ZR-75-1 cells xenografted in athymic nude mouse SCID assessed as tumor growth delay at 20 mg/kg, ip administered in Q4D X 5 schedule; assay type: functional; details: route intraperitoneal; outline: as §3

| SMILES | EC50 [1] [µg/mL] | EC50 [2] [µg/mL] | EC50 [3] [µg/mL] | EC50 [4] [µg/mL] | EC50 [6] [µg/mL] | further results |
| --- | --- | --- | --- | --- | --- | --- |
| CCc1coc2c1c(=O)oc1c3cccc(C)c3ccc21 | 11 (≈ 39.5 µM) | 7.5 (≈ 26.9 µM) |  |  |  |  |
| Cc1coc2c1c(=O)oc1c3ccccc3ccc21 | 1 (≈ 4 µM) | 4 (≈ 16 µM) | 4 (≈ 16 µM) |  |  |  |
| Cc1cc2c(=O)oc3c4ccccc4ccc3c2o1 | 12 (≈ 48 µM) | > 20 |  |  |  |  |
| COc1cccc2c1ccc1c3occ(C)c3c(=O)oc21 | 0.2 (≈ 0.714 µM) | 2.3 (≈ 8.21 µM) | 0.1 (≈ 0.357 µM) | 6.4 (≈ 22.8 µM) | 13 (≈ 46.4 µM) | EC50 [5]: 14 µg/mL (≈ 50 µM); EC50 [7]: 12 µg/mL (≈ 42.8 µM) |
| CC1COc2c1c(=O)oc1c2ccc2ccccc21 (centres undefined) | 14 (≈ 55.5 µM) |  |  |  |  |  |
| Cc1oc2c(c1C)c(=O)oc1c3ccccc3ccc21 | 6.9 (≈ 26.1 µM) | > 20 |  |  |  |  |
| Cc1coc2c1c(=O)oc1c3cccc(F)c3ccc21 | 1.1 (≈ 4.1 µM) | 4.5 (≈ 16.8 µM) | 0.8 (≈ 2.98 µM) | > 10 | 13 (≈ 48.5 µM) | EC50 [5]: 18 µg/mL (≈ 67.1 µM); EC50 [7]: 15 µg/mL (≈ 55.9 µM); EC50 [8]: 14 µg/mL (≈ 52.2 µM) |
| Cc1coc2c1c(=O)oc1c3ccccc3n(C)c(=O)c21 | 12 (≈ 42.7 µM) | 11 (≈ 39.1 µM) |  |  |  |  |
| Cc1coc2c1c(=O)oc1c3cccc(C(C)Br)c3ccc21 (centres undefined) | 0.1 (≈ 0.28 µM) |  | 0.1 (≈ 0.28 µM) | 14 (≈ 39.2 µM) | 13 (≈ 36.4 µM) | EC50 [5]: 18 µg/mL (≈ 50.4 µM); EC50 [7]: > 20 µg/mL; EC50 [8]: > 20 µg/mL |
| CCc1cccc2c1ccc1c3occ(C)c3c(=O)oc21 | 0.1 (≈ 0.359 µM) | 0.2 (≈ 0.719 µM) | 0.1 (≈ 0.359 µM) | 8.8 (≈ 31.6 µM) | 13 (≈ 46.7 µM) | inhibition [9]: 93%; CC50 at 72 h [10]: 2.7 µg/mL (≈ 9.7 µM); Activity [11]: 29.5 days; CC50 at 72 h [12]: 4.4 µg/mL (≈ 15.8 µM); EC50 [5]: 16 µg/mL (≈ 57.5 µM); Activity [13]: 95%; inhibition [14]: 93%; inhibition [15]: 99%; EC50 [8]: 11 µg/mL (≈ 39.5 µM) |
| CCc1cccc2c1ccc1c3occ(C)c3/c(=N/O)oc21 | 19 (≈ 64.8 µM) | > 20 |  |  |  |  |
| CCc1cccc2c1ccc1c3occ(C)c3c(=S)oc21 | 16 (≈ 54.4 µM) | > 20 |  |  |  |  |
| Cc1coc2c1c(=O)oc1c3cccc(OCCN(C)C)c3ccc21 | 5.8 (≈ 17.2 µM) | 5 (≈ 14.8 µM) |  |  |  |  |
| Cc1cccc2c1ccc1c3occ(C)c3c(=O)oc21 | 0.2 (≈ 0.757 µM) | 0.6 (≈ 2.27 µM) | 0.3 (≈ 1.14 µM) | 10 (≈ 37.8 µM) |  |  |
| CCc1cccc2c1ccc1c3oc(C)cc3c(=O)oc21 | 2.1 (≈ 7.55 µM) | > 20 | 2.2 (≈ 7.9 µM) | 9.6 (≈ 34.5 µM) | 14 (≈ 50.3 µM) | EC50 [7]: 13 µg/mL (≈ 46.7 µM); EC50 [8]: 12 µg/mL (≈ 43.1 µM) |
| Cc1coc2c1c(=O)sc1c3ccccc3ccc21 | 12 (≈ 45.1 µM) | > 20 |  |  |  |  |

| SMILES | EC50 [1] [µg/mL] | EC50 [2] [µg/mL] | EC50 [3] [µg/mL] | EC50 [4] [µg/mL] | EC50 [6] [µg/mL] | further results |
| --- | --- | --- | --- | --- | --- | --- |
| CCc1cccc2c1ccc1c3c(c(=O)oc12)C(C)CO3 (centres undefined) | 5.1 (≈ 18.2 µM) |  |  |  |  |  |
| CCc1cccc2c1ccc1c3occ(-c4ccc(OC)cc4)c3c(=O)oc21 | > 20 | > 20 |  |  |  |  |
| COc1ccc(-c2coc3c2c(=O)oc2c4ccccc4ccc32)cc1 | 5.8 (≈ 16.9 µM) |  |  |  |  |  |
| CCCc1cccc2c1ccc1c3occ(C)c3c(=O)oc21 | 0.1 (≈ 0.342 µM) | 1.2 (≈ 4.1 µM) | 0.3 (≈ 1.03 µM) | > 10 | 12 (≈ 41 µM) | Ratio ED50 [16]: 3; EC50 [5]: 15 µg/mL (≈ 51.3 µM); EC50 [7]: 11 µg/mL (≈ 37.6 µM) |
| Cc1coc2c1c(=O)oc1c3cccc(O)c3ccc21 | 5 (≈ 18.8 µM) | 15 (≈ 56.3 µM) |  |  |  |  |
| CCc1cccc2c1ccc1c3occ(CC)c3c(=O)oc21 | 1.5 (≈ 5.13 µM) | 1.3 (≈ 4.45 µM) | 0.6 (≈ 2.05 µM) | > 10 | 12 (≈ 41 µM) | EC50 [5]: 16 µg/mL (≈ 54.7 µM); EC50 [7]: 15 µg/mL (≈ 51.3 µM); EC50 [8]: 18 µg/mL (≈ 61.6 µM) |
| CCOc1cccc2c1ccc1c3occ(C)c3c(=O)oc21 | 2.5 (≈ 8.49 µM) | > 20 | 1.9 (≈ 6.46 µM) | 9.8 (≈ 33.3 µM) | 3.7 (≈ 12.6 µM) | EC50 [5]: 4.7 µg/mL (≈ 16 µM); EC50 [7]: 5.3 µg/mL (≈ 18 µM); EC50 [8]: 3.5 µg/mL (≈ 11.9 µM) |
| Cc1coc2c1c(=O)oc1c3cccc(C(C)C)c3ccc21 | 2 (≈ 6.84 µM) | 1.4 (≈ 4.79 µM) | 0.2 (≈ 0.684 µM) | > 10 | 11 (≈ 37.6 µM) | Ratio ED50 [16]: 10; EC50 [7]: 7.3 µg/mL (≈ 25 µM) |
| CCc1cccc2c1ccc1c3oc(C)c(C)c3c(=O)oc21 | 9.8 (≈ 33.5 µM) | 8 (≈ 27.4 µM) |  |  |  |  |
| CC(=O)O[C@H]1C(=O)[C@@]2(C)[C@H]([C@H](OC(=O)c3ccccc3)[C@]3(O)C[C@H](OC(=O)[C@H](O)[C@@H](NC(=O)c4ccccc4)c4ccccc4)C(C)=C1C3(C)C)[C@]1(OC(C)=O)CO[C@@H]1C[C@@H]2O [PACLITAXEL] |  |  |  |  |  | Activity [17]: 35 days; Activity [18]: 132% |
| CC(=O)Oc1cccc2c1ccc1c3occ(C)c3c(=O)oc21 | 5.7 (≈ 18.5 µM) | 6 (≈ 19.5 µM) |  |  |  |  |
| Cc1coc2c1c(=S)oc1c3ccccc3ccc21 | > 20 | > 20 |  |  |  |  |
| Cc1ccc2c(=O)oc3c4ccccc4ccc3c2c1 | > 20 |  |  |  |  |  |
| CCCn1c(=O)c2c3occ(C)c3c(=O)oc2c2ccccc21 | 15 (≈ 48.5 µM) | > 20 |  |  |  |  |
| CCc1coc2c1c(=O)oc1c3ccccc3ccc21 | 1.8 (≈ 6.81 µM) | 2.5 (≈ 9.46 µM) | 2.3 (≈ 8.7 µM) | > 10 | 7.5 (≈ 28.4 µM) | EC50 [5]: 8.7 µg/mL (≈ 32.9 µM); EC50 [7]: 6.6 µg/mL (≈ 25 µM); EC50 [8]: 8.2 µg/mL (≈ 31 µM) |
| Cc1coc2c1c(=O)[nH]c1c3ccccc3ccc12 | 4.4 (≈ 17.7 µM) |  |  |  |  |  |

Reference: ChEMBL document CHEMBL1157575, “Antitumor agents. 272. Structure-activity relationships and in vivo selective anti-breast cancer activity of novel neo-tanshinlactone analogues” (J Med Chem, 2010)
